These results are taken from ChEMBL document CHEMBL4373735, “N-alkyl-hydroxybenzoyl anilide hydroxamates as dual inhibitors of HDAC and HSP90, downregulating IFN-γ induced PD-L1 expression” (Eur J Med Chem, 2020).

Test [1] has as its target Histone deacetylase (Homo sapiens) (UniProt Q13547+O15379+Q9UBN7+Q92769+Q9UQL6+Q8WUI4+Q9BY41+Q96DB2+P56524+Q9UKV0+Q969S8). The experiment in a line: Inhibition of HDAC in human H1975 cells assessed as alpha tubulin acetylation after 24 hrs by Western blot analysis. The format is cell-based. The procedure, abridged: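 Whole-cell lysates from H1975 cells after 24 h culture with compound at the indicated concentrations. Acetylated α-tubulin and acetylated histone H3 detected by immunoblot: SDS-PAGE, PVDF transfer, primary antibody overnight at 4°C, HRP secondary, ECL. Repeated at least three times.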
Background: Immunoblotting shows a protein as a band on a membrane.

Test [2] deals with Heat shock protein HSP 90-alpha (Homo sapiens, UniProt P07900). The experiment in a line: Inhibition of FITC-geldanamycin binding to recombinant human full-length C-terminal His-tagged HSP90alpha expressed in Escherichia coli after 3 hrs by fluorescence polarization assay. On the technique in general: In fluorescence polarisation assays a small probe gives low polarisation when free and higher when bound to something large.

For test [3], the system named is NCI-H1975. The test is described as follows: Induction of apoptosis in human NCI-H1975 cells assessed as activation of caspase 9 at 0.1 to 3 uM measured after 48 hrs immunoblot analysis. The format is functional, cell-based. An outline of the steps: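 H1975 cells cultured with compound at the indicated concentrations for 48 h, then immunoblotted with the indicated antibodies. Lysis buffer was ice-cold RIPA-type with phosphatase and protease inhibitors, 30 min on ice. Proteins separated on 8-15% SDS-PAGE, transferred to PVDF, primary antibody overnight at 4°C, HRP secondary 1 h at room temperature, ECL detection.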

Test [4] concerns NCI-H1975. The test is described as follows: Inhibition of PD-L1 cell surface expression in IFNgamma-stimulated human NCI-H1975 cells at 0.74 uM after 48 hrs by FITC staining based FACScan flow cytometry analysis. The format is functional. The procedure, abridged:
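Cells seeded at 3.2×10^5/well and treated with IFN-γ 20 ng/ml with or without compound for 48 h. Then 3×10^5 cells stained with mouse anti-PD-L1 5 µg/ml for 1 h, followed by FITC goat anti-mouse IgG for 1 h, in PBS/0.05% BSA. FITC mean fluorescence intensity measured by FACScan and expressed relative to untreated cells. Mean ± S.D. of three independent experiments.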
In general terms: Flow cytometry measures light scatter and fluorescence of single cells or particles in a stream.

For test [5], the target named is Heat shock protein HSP90 (Homo sapiens) (UniProt P07900+P08238). The test is described as follows: Inhibition of HSP90 in human H1975 cells assessed as induction of HSP70 expression by Western blot analysis. Format: cell-based. An outline of the steps: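 H1975 cells given DMSO or 0.1-3 μM compound for 24 h, or 1 μM for varying times. HSP70 and HSP90 client proteins detected by Western blot of whole-cell lysates, with GAPDH as internal control. Repeated in at least three independent experiments.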

The target in test [6] is NAD-dependent protein deacetylase sirtuin-1 (Homo sapiens, UniProt Q96EB6). The test is described as follows: Inhibition of human recombinant N-terminal His-tagged SIRT1 (1 to 747 residues) expressed in Escherichia coli using Ac-RHK-K(Ac)-AMC as substrate after 30 mins in presence of NAD+ by fluorimetry analysis. The procedure, abridged: (§1)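 Isoform assays run by an outside contractor. […] Trichostatin A tested in parallel the same way as control.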
NAD-dependent protein deacetylase sirtuin-1, sequence (Q96EB6 whole entry, the tested form may be a part, canonical isoform): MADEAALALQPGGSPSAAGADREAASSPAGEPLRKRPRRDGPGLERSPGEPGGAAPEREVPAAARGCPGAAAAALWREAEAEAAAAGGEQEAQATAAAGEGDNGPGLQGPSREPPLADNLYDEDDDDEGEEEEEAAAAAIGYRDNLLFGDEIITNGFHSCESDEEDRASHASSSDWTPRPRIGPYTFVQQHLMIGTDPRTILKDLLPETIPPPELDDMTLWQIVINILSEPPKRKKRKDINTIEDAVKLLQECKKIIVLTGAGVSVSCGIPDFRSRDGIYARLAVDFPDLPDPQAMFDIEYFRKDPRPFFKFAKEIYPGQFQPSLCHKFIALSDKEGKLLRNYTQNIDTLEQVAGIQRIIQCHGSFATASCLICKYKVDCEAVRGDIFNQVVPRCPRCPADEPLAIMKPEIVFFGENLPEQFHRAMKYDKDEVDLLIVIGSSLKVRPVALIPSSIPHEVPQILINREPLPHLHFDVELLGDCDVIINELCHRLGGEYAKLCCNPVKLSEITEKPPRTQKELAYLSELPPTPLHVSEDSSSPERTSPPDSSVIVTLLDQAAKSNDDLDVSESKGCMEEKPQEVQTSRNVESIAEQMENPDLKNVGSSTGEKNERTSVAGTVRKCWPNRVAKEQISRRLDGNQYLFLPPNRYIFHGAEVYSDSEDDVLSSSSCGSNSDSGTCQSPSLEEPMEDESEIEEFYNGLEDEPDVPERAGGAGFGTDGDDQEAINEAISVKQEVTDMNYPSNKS

Test [7] relates to NCI-H1975. The test is described as follows: Cell cycle arrest in human NCI-H1975 cells assessed as increase in accumulation at sub-G1 phase at 0.1 to 3 uM after 48 hrs by propidium iodide/RNase staining based FACScan flow cytometry analysis. Format: functional. The procedure, abridged:
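H1975 cells seeded at 2.5×10^5/well, left overnight, then exposed to DMSO or compound at several concentrations for 48 h. Washed in PBS, fixed in ice-cold 70% ethanol at -20 °C overnight, stained with propidium iodide 80 ug/ml plus 0.1% Triton X-100 and RNase A 100 ug/ml in PBS. DNA content read by FACScan.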

The next test addresses Histone deacetylase 1 (Homo sapiens, UniProt Q13547). The experiment in a line: Inhibition of recombinant full length human FLAG/His-tagged HDAC1 (1 to 482 residues) expressed in baculovirus infected insect cells using RHK-K(Ac)-AMC as substrate measured after 60 mins by fluorimetric assay. The procedure, abridged: as §1

SMILES strings stand for the structures. Active and inactive are the calls of the source. No cut-off for these calls is given here.

Histone deacetylase 1, sequence (Q13547 whole entry, the tested form may be a part): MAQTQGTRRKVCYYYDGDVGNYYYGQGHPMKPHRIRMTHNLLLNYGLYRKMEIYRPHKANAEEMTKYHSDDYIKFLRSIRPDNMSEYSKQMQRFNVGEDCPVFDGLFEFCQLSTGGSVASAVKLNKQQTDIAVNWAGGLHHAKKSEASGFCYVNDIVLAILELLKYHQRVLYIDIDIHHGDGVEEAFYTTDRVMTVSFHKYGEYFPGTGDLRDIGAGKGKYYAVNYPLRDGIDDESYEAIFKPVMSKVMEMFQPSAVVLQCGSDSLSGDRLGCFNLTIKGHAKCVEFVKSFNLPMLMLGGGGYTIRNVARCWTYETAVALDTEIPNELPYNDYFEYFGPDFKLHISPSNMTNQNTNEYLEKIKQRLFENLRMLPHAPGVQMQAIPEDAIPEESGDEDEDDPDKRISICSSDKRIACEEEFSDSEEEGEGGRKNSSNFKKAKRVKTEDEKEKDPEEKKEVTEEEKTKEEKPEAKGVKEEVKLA

A word on the IC50: it is the midpoint of a concentration-inhibition curve. Turning to `CC(C)c1cc(C(=O)N(C)c2ccc(NC(=O)CCCCCCCC(=O)NO)cc2)c(O)cc1O`, in test [1], the inhibition result was “Dose-dependent effect”. Moreover, the IC50 in test [2] was 77.2 nM; in test [6], over 10000 nM; on Histone deacetylase 1 it was 6060 nM. Also, the outcome with NCI-H1975 [3] and in the test with NCI-H1975 [7] was Active. For the same compound, the inhibition result (in the test on NCI-H1975 [4]; in test [5]) was “Active” in each case.

Take `CC(C)c1cc(C(=O)N(C)c2ccc(NC(=O)CCCCCCC(=O)NO)cc2)c(O)cc1O`: in test [1], the inhibition result is “Dose-dependent effect”. Further, the values for the IC50 (in test [2]; in test [6]; at Histone deacetylase 1) were 153 nM, over 10000 nM and 1310 nM, respectively. Also, the outcome with NCI-H1975 [3] and with NCI-H1975 [7] was Active. The inhibition result (in the test on NCI-H1975 [4]; in test [5]) was “Active” each time.
